# Assay results from different studies.
# Target: Tyrosine-protein kinase receptor UFO (AXL, Homo sapiens, UniProt P30530)
# One construct used (P30530 1-894): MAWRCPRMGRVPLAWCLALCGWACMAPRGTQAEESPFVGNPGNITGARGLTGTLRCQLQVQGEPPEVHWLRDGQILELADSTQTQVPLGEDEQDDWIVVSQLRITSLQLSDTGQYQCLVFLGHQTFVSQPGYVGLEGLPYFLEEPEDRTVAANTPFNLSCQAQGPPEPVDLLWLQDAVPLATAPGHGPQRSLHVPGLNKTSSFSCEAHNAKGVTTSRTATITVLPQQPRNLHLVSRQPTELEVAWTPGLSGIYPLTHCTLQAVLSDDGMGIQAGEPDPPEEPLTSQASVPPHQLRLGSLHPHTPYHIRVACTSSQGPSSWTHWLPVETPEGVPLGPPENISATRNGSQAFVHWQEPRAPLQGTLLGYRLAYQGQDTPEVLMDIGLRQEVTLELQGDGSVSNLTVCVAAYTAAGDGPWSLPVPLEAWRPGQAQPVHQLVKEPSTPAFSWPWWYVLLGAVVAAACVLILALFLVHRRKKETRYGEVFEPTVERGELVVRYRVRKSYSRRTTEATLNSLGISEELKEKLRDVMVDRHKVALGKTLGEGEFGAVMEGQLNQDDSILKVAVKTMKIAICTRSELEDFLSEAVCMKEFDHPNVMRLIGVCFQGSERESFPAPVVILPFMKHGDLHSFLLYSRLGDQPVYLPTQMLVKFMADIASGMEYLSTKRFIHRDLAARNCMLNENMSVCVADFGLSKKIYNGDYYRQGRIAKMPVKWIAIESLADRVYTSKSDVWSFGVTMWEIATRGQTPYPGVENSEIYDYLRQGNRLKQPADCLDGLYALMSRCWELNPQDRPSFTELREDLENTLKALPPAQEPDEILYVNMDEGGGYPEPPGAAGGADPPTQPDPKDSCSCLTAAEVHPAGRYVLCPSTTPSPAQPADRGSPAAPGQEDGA
SMILES,read-out,mode,technique,cells,tested at,endpoint,value
O=C1NC(=O)c2cc(Nc3ccc(F)cc3)c(Nc3ccc(F)cc3)cc21,cell-free assay,,,,0.5 µM,remaining signal,104%
CNCc1ccc(-c2cc(-c3nc(-c4ccc(S(=O)(=O)C(C)C)cc4)cnc3N)on2)cc1,enzyme activity,inhibitor,,,0.4 µM,inhibition,27%
Cc1ccc(C(=O)NCc2ccsc2)cc1C#Cc1cn(C(C)C)c2ncnc(N)c12,enzyme activity,inhibitor,,,1 µM,activity vs control,72%
CC1=C(C#N)[C@@H](c2ccc3[nH]nc(C)c3c2)C(C#N)=C(c2ccc(Cl)cc2)N1,cell-free assay,,competition with immobilised ligand,,1 µM,remaining binding,100%
Cc1sc(C(=O)NC2COC2)cc1-n1cc(NC(=O)Nc2c(F)cccc2Cl)cn1,enzyme activity,inhibitor,,,10 µM,remaining activity,86.6%
COc1cc(Cl)c(C(=O)N[C@@H](CN[C@H]2CC[C@@H](N)CC2)Cc2ccc(C#N)cc2)cc1-c1ccc(CN[C@H](C)c2ccc(C)cc2)o1,enzyme activity,inhibitor,,,1 µM,remaining activity,56%
CCCOc1ccc([C@H]2[C@H](C(=O)O)[C@@H](c3ccc4c(c3)OCO4)CN2CC(=O)Nc2c(CC)cccc2CC)cc1,cell-free assay,,competition with immobilised ligand,,1 µM,remaining binding,83%
CCCS(=O)(=O)Nc1ccc(F)c(C(=O)c2c[nH]c3ncc(-c4ccc(Cl)cc4)cc23)c1F,enzyme activity,inhibitor,,,1 µM,inhibition,< 10%
Cc1cc(NC(=O)c2cccc(S(F)(F)(F)(F)F)c2)cc(-n2ccn3nc(-c4cccnc4)cc23)c1,cell-free assay,,competition with immobilised ligand,,1 µM,remaining binding,100%
CCN(CC)CCNC(=O)c1c(C)[nH]c(/C=C2\C(=O)Nc3ccc(F)cc32)c1C,enzyme activity,inhibitor,,,0.1 µM,remaining activity,41%
CC/C(=N\NC(=O)NCc1cccc(O)c1)c1ccc(O)c(C)c1O,enzyme activity,inhibitor,,,0.1 µM,inhibition,1.3%
O=C(Nc1cnn(-c2csc(C(=O)NC3COC3)c2)c1)Nc1ccccc1Cl,enzyme activity,inhibitor,,,5 µM,remaining activity,96.7%
CC(C)(C)c1nc2c(s1)c1nc(N)ncc1c1ccc(NS(=O)(=O)c3c(F)cccc3F)c(F)c12,enzyme activity,inhibitor,radiometric,,1 µM,remaining activity,100%
Clc1ccc(Nc2nnc(Cc3ccncc3)c3ccccc23)cc1,cell-free assay,,,,0.5 µM,remaining signal,98.3%
CNC(=O)Nc1ccc2c(c1)[C@@]1(CC2)OC(=O)N(CC(=O)N(Cc2ccc(F)cc2)[C@@H](C)C(F)(F)F)C1=O,cell-free assay,,competition with immobilised ligand,,1 µM,remaining binding,67%
COc1cc2ncnc(Nc3ccc(Oc4ccccc4)cc3C)c2cc1OC,enzyme activity,inhibitor,,,1 µM,inhibition,8%
COc1cc2nccc(Oc3ccc(NC(=O)c4c5n(n(-c6ccc(F)cc6)c4=O)CCCC5)cc3)c2cc1OC,enzyme activity,inhibitor,,,0.1 µM,inhibition,93%
CCN(CC)CCNC(=O)c1c(C)[nH]c(/C=C2\C(=O)Nc3ccc(F)cc32)c1C,enzyme activity,inhibitor,,,10 µM,inhibition,94%
O=c1cc(-c2cccc3c2Sc2ccccc2S3)oc(N2CCOCC2)c1,enzyme activity,inhibitor,,,0.5 µM,remaining activity,106%
CCN1CCN(Cc2ccc(NC(=O)c3ccc(C)c(Oc4ccnc5[nH]ccc45)c3)cc2C(F)(F)F)CC1,target engagement in cells,inhibitor,chemoproteomics,A-375,5 µM,inhibition,-35.7%
COc1cc2nccc(Oc3ccc(NC(=S)NC(=O)c4ccccc4C)cc3)c2cc1OC,enzyme activity,inhibitor,,,0.5 µM,remaining activity,80.4%
Nc1ncnc2occ(-c3ccc(NC(=O)Nc4cc(C(F)(F)F)ccc4F)cc3)c12,cell-free assay,,,,20 µM,remaining signal,21%
CC(=O)N1CCC(c2ccc(C(=O)NC(=N)N)cc2C(F)(F)F)CC1,cell-free assay,,competition with immobilised ligand,,1 µM,remaining binding,100%
CNC(=O)c1cc(Oc2ccc(NC(=O)Nc3ccc(Cl)c(C(F)(F)F)c3)cc2)ccn1,enzyme activity,inhibitor,,,0.3 µM,inhibition,3%
O=c1c2ccccc2[nH]c(=S)n1CCN1CCC(=C(c2ccc(F)cc2)c2ccc(F)cc2)CC1,enzyme activity,inhibitor,,,0.5 µM,remaining activity,91.7%
CN1CC(Oc2cnc(C#N)cc2-c2ccn3nc(NC(=O)C4CC4)cc3c2)C1,enzyme activity,inhibitor,,,1 µM,inhibition,-5%
CS(=O)(=O)N1CCCC(NC(=O)[C@H](CCC2CCCCC2)NC(=O)c2ccc(CNc3ncnc4c3nnn4-c3ccccc3)cc2)C1 (some centres unmarked),cell-free assay,,competition with immobilised ligand,,0.1 µM,remaining binding,79%
COc1ccc(C(=O)Nc2sc3c(c2C(N)=O)CCCC3)cc1OC,enzyme activity,inhibitor,,,0.5 µM,remaining activity,84.4%
CNCc1ccccc1-c1csc([C@H](C)Nc2nc(C)nc3cc(OC)c(OC)cc23)c1,cell-free assay,,competition with immobilised ligand,,1 µM,remaining binding,100%
Cc1[nH]c(/C=C2\C(=O)Nc3ccc(F)cc32)c(C)c1C(=O)N[C@H]1CCN(C(=O)N(C)C)C1,enzyme activity,inhibitor,,,0.1 µM,remaining activity,89%
O=C(O)c1ccc2c3c1cccc3c(=O)n1c3ccccc3nc21,enzyme activity,inhibitor,,,0.5 µM,remaining activity,94.3%
Cc1cc(C)c(-n2ccn3nc(-c4cccnc4)cc23)cc1NC(=O)c1cc(C#N)cc(S(F)(F)(F)(F)F)c1,cell-free assay,,competition with immobilised ligand,,0.1 µM,remaining binding,80.5%
